From ChEMBL document CHEMBL4219251, “Synthesis and biological evaluation of 2,4-disubstituted phthalazinones as Aurora kinase inhibitors” (Bioorg Med Chem, 2018)
Calls of active or inactive are those of the source. The rule behind the calls is not given here.

How the values were obtained:
HeLa [1] = test: Antiproliferative activity against human HeLa cells after 72 hrs by MTT assay; assay type: functional, cell-based
Outline: (§1)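 Cells kept in RPMI-1640 with 10% FBS at 37 °C, 5% CO2. Seeded at 5×10^3 cells/well and grown 24 h, then exposed 72 h at 37 °C to five concentrations (0.01, 0.1, 1, 10, 100 μM) in medium. MTT added for 4 h, formazan dissolved in DMSO, absorbance read at 490 nm. IC50 taken from a log plot of percent of control vs concentration; means ± SD of triplicate experiments.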

A549 = test: Antiproliferative activity against human A549 cells after 72 hrs by MTT assay; assay type: functional, cell-based; outline: as §1
HepG2 = test: Antiproliferative activity against human HepG2 cells after 72 hrs by MTT assay; assay type: functional, cell-based; outline: as §1
LoVo = test: Antiproliferative activity against human LoVo cells after 72 hrs by MTT assay; assay type: functional, cell-based; outline: as §1
HCT-116 = test: Antiproliferative activity against human HCT116 cells after 72 hrs by MTT assay; assay type: functional, cell-based; outline: as §1
Aurora kinase A = biological target: T1, Aurora kinase A (Homo sapiens, UniProt O14965); test: Inhibition of Aurora A (unknown origin) using kemptide as substrate after 30 mins by kinase-Glo luminescence method
T1 sequence (O14965 whole entry): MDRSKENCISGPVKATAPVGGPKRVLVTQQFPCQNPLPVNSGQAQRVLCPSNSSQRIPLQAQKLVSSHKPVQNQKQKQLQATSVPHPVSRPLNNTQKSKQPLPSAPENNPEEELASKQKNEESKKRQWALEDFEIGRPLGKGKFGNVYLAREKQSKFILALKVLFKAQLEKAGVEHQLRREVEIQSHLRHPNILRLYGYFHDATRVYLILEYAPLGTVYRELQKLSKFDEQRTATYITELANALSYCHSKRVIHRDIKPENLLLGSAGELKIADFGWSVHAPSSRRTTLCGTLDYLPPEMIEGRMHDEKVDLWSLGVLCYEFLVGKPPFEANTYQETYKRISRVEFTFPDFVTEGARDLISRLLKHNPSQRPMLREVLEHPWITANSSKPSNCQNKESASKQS
Outline: (§2)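 Luminescent kinase assay. Reaction buffer: 40 mM Tris pH 7.4, 10 mM MgCl2, 1 mM DTT, 0.1 mg/ml BSA, 10 μM ATP, 0.2 μg/ml kinase, 100 μM Kemptide. Compounds tested at 0.1, 1, 10, 100 and 1000 nM (diluted in PBS). Reactions ran 30 min at 37 °C, signal read by Kinase-Glo luminescence, IC50 fitted from the curves.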

Aurora kinase B [2] = biological target: T2, Aurora kinase B (Homo sapiens, UniProt Q96GD4); test: Inhibition of Aurora B (unknown origin) using kemptide as substrate after 30 mins by kinase-Glo luminescence method; outline: as §2
T2 sequence (Q96GD4 whole entry): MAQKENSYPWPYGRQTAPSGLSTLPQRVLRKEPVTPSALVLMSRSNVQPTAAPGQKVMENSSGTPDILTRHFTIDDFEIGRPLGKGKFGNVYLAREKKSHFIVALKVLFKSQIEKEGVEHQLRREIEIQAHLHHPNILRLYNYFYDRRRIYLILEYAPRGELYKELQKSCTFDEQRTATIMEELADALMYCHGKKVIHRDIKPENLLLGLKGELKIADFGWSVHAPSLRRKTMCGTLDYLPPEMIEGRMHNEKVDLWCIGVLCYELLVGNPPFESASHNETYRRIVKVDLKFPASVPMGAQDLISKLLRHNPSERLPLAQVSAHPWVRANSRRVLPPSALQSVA

[3] = biological target: T3, Aurora kinase A (Homo sapiens) (UniProt O14965); test: Inhibition of Aurora A phosphorylation at Thr288 residue in human HeLa cells after 6 hrs by Western blot method; assay type: cell-based
T3 sequence (whole entry): T1 sequence (O14965 whole entry)
Outline: (§3)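 HeLa cells treated 6 h at 0, 0.5, 2.5 or 5.0 μM. Lysates (20–30 μg) resolved on 12% SDS-PAGE and blotted to PVDF. Probed overnight at 4 °C with antibodies to phospho-AurA Thr288, phospho-AurB Thr232 and total AurA/AurB. β-actin used as loading control. Values are mean ± SD versus control.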

Aurora kinase B [4] = biological target: T2, Aurora kinase B; test: Inhibition of Aurora B phosphorylation at Thr232 residue in human HeLa cells after 6 hrs by Western blot method; assay type: cell-based; outline: as §3
[5] = biological target: T3, Aurora kinase A (Homo sapiens); test: Inhibition of Aurora A phosphorylation at Thr288 residue in human HeLa cells at 5 uM after 6 hrs by Western blot method; assay type: cell-based; outline: as §3
Aurora kinase B [6] = biological target: T2, Aurora kinase B; test: Inhibition of Aurora B phosphorylation at Thr232 residue in human HeLa cells at 5 uM after 6 hrs by Western blot method; assay type: cell-based; outline: as §3
HeLa [7] = test: Cell cycle arrest in human HeLa cells assessed as accumulation at G1 phase at 0.5 uM after 24 hrs by propidium iodide staining based FACS analysis (reference value: 65.66%); assay type: functional
Outline: (§4)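 HeLa cells exposed 24 h to 0, 0.5, 2.0 or 5.0 μM. (1–5)×10^5 cells harvested, washed twice in PBS, fixed overnight or longer in 75% ice-cold ethanol, then washed three times in PBS. DNA stained 15 min in darkness with 1% Triton X-100, 0.01% RNase, 0.05% PI. Phase distribution measured by flow cytometry.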

HeLa [8] = test: Cell cycle arrest in human HeLa cells assessed as accumulation at G2/M phase at 0.5 uM after 24 hrs by propidium iodide staining based FACS analysis (reference value: 9.63%); assay type: functional; outline: as §4
HeLa [9] = test: Cell cycle arrest in human HeLa cells assessed as accumulation at S phase at 0.5 uM after 24 hrs by propidium iodide staining based FACS analysis (reference value: 24.72%); assay type: functional; outline: as §4
HeLa [10] = test: Cell cycle arrest in human HeLa cells assessed as accumulation at G1 phase at 2 uM after 24 hrs by propidium iodide staining based FACS analysis (reference value: 65.66%); assay type: functional; outline: as §4
HeLa [11] = test: Cell cycle arrest in human HeLa cells assessed as accumulation at G2/M phase at 2 uM after 24 hrs by propidium iodide staining based FACS analysis (reference value: 9.63%); assay type: functional; outline: as §4
HeLa [12] = test: Cell cycle arrest in human HeLa cells assessed as accumulation at S phase at 2 uM after 24 hrs by propidium iodide staining based FACS analysis (reference value: 24.72%); assay type: functional; outline: as §4
HeLa [13] = test: Cell cycle arrest in human HeLa cells assessed as accumulation at G1 phase at 5 uM after 24 hrs by propidium iodide staining based FACS analysis (reference value: 65.66%); assay type: functional
HeLa [14] = test: Cell cycle arrest in human HeLa cells assessed as accumulation at G2/M phase at 5 uM after 24 hrs by propidium iodide staining based FACS analysis (reference value: 9.63%); assay type: functional
HeLa [15] = test: Cell cycle arrest in human HeLa cells assessed as accumulation at S phase at 5 uM after 24 hrs by propidium iodide staining based FACS analysis (reference value: 24.72%); assay type: functional
HeLa [16] = test: Cell cycle arrest in human HeLa cells assessed as accumulation at G2/M phase after 24 hrs by propidium iodide staining based FACS analysis; assay type: functional; outline: as §4
HeLa [17] = test: Downregulation of Cyclin-B1 protein level in human HeLa cells after 24 hrs by Western blot method; assay type: functional, cell-based
Outline: (§5)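 HeLa cells treated 24 h at 0, 0.5, 2.0 or 5.0 μM, or with VX-680 at 5.0 μM. Lysed in Tris-HCl pH 7.5/NP-40/SDS buffer with protease inhibitors, 20–30 μg protein run on 12% SDS-PAGE, transferred to PVDF, probed overnight at 4 °C with anti-cyclinB1 and anti-cdc2. β-actin served as loading control. Values are mean ± SD.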

HeLa [18] = test: Downregulation of Cdc2 protein level in human HeLa cells after 24 hrs by Western blot method; assay type: functional, cell-based; outline: as §5

Structure (SMILES)	IC50 (HeLa [1]; Homo sapiens, HeLa, 72 h) [µM]	IC50 (A549; Homo sapiens, A549, 72 h) [µM]	IC50 (HepG2; Homo sapiens, HepG2, 72 h) [µM]	IC50 (LoVo; Homo sapiens, LoVo, 72 h) [µM]	IC50 (HCT-116; Homo sapiens, HCT-116, 72 h) [µM]	further results
Cc1noc(C)c1-c1nn(Cc2ccc(C(=O)N3CCCCC3)cc2)c(=O)c2ccccc12	> 100	86.2	97.3	> 100	> 100	
Cc1cc(Nc2nn(Cc3ccccc3)c(=O)c3ccccc23)n[nH]1	6.3	42.6	11.3	22.2	22.7	
Cn1cc(-c2nn(Cc3ccc(C(=O)NC4CC(C)(C)N([O])C(C)(C)C4)cc3)c(=O)c3ccccc23)cn1	27.7	37.3	27.4	50.1	50.5	IC50 (Aurora kinase A): 0.168 µM; IC50 (Aurora kinase B [2]): 0.134 µM
Cn1cc(-c2nn(Cc3ccc(C(=O)N4CCOCC4)cc3)c(=O)c3ccccc23)cn1	> 100	73.3	> 100	52.3	> 100	
O=C(Nc1ccccc1Cl)c1ccc(Nc2nn(Cc3ccc(C(=O)NC4CCCCC4)cc3)c(=O)c3ccccc23)cc1	87.3	> 100	82.4	79.5	> 100	
Cc1noc(C)c1-c1nn(Cc2ccc(C(=O)NC3CC3)cc2)c(=O)c2ccccc12	> 100	> 100	> 100	> 100	> 100	
Cn1cc(Nc2nn(Cc3ccc(C(=O)NC4CCCCC4)cc3)c(=O)c3ccccc23)cn1	3.2	6.8	8.3	5.3	5.4	IC50 (Aurora kinase A): 0.145 µM; IC50 (Aurora kinase B [2]): 0.132 µM
Cc1noc(C)c1-c1nn(Cc2ccc(C(=O)N3CCOCC3)cc2)c(=O)c2ccccc12	> 100	> 100	> 100	84.4	> 100	
Cn1cc(-c2nn(Cc3ccc(C(=O)NC4CC4)cc3)c(=O)c3ccccc23)cn1	40	51.2	> 100	48.2	20.1	
Cn1cc(-c2nn(Cc3ccc(C(=O)NC4CCCC4)cc3)c(=O)c3ccccc23)cn1	16.7	32.3	84.3	23.7	14.3	IC50 (Aurora kinase A): 0.583 µM; IC50 (Aurora kinase B [2]): 0.265 µM
Cc1noc(C)c1-c1nn(Cc2ccc(C(=O)NC3CCCCC3)cc2)c(=O)c2ccccc12	> 100	> 100	> 100	82.2	> 100	
Cc1noc(C)c1-c1nn(Cc2ccc(C(=O)NC3CCN(C)CC3)cc2)c(=O)c2ccccc12	> 100	> 100	> 100	> 100	84.9	
Cn1cc(-c2nn(Cc3ccc(C(=O)N4CCCCC4)cc3)c(=O)c3ccccc23)cn1	65.5	67.4	73.1	77.1	73.9	
Cn1cc(-c2nn(Cc3ccc(C(=O)NC4CCCCC4)cc3)c(=O)c3ccccc23)cn1	2.2	3.3	4.6	2.6	3.8	IC50 (Aurora kinase A): 0.118 µM; IC50 (Aurora kinase B [2]): 0.08 µM; inhibition [3]: Dose-dependent effect; inhibition (Aurora kinase B [4]): Dose-dependent effect; inhibition [5]: Active; inhibition (Aurora kinase B [6]): Active; Activity (HeLa [7]): 34.87%; Activity (HeLa [8]): 34.66%; Activity (HeLa [9]): 30.47%; Activity (HeLa [10]): 5.98%; Activity (HeLa [11]): 81.19%; Activity (HeLa [12]): 12.83%; Activity (HeLa [13]): 7.34%; Activity (HeLa [14]): 87.17%; Activity (HeLa [15]): 5.48%; Activity (HeLa [16]): Dose-dependent effect; Activity (HeLa [17]): Dose-dependent effect; Activity (HeLa [18]): Dose-dependent effect
Cc1noc(C)c1-c1nn(Cc2ccc(C(=O)NC3CCCC3)cc2)c(=O)c2ccccc12	> 100	> 100	> 100	> 100	> 100	
O=C(NC1CCCCC1)c1ccc(Cn2nc(Nc3ccc(C(=O)N4CCOCC4)cc3)c3ccccc3c2=O)cc1	23.2	64.3	40.4	54.5	48.2	
Cc1noc(C)c1-c1nn(Cc2ccc(C(=O)NC3CC(C)(C)N([O])C(C)(C)C3)cc2)c(=O)c2ccccc12						IC50 (HeLa [1]; hela): 83.5 µM; IC50 (A549; a549): 84.3 µM; IC50 (HepG2; hepg2): 85.1 µM; IC50 (LoVo; lovo): 41.2 µM; IC50 (HCT-116; hct-116): 36.8 µM
CN1CCC(NC(=O)c2ccc(Cn3nc(-c4cnn(C)c4)c4ccccc4c3=O)cc2)CC1	28.5	54.3	47.3	83.3	69.5	IC50 (Aurora kinase A): 0.183 µM; IC50 (Aurora kinase B [2]): 0.105 µM
